Laboratory results as given in ChEMBL document CHEMBL4627265, “Optimization of 8-oxoadenines with toll-like-receptor 7 and 8 activity” (Bioorg Med Chem Lett, 2020).
Activity calls are given as the source filed them. The rule behind the calls is not given here.

Experiments:
Assay type in all cases: cell-based
Toll-like receptor 7 = molecular target: T1, Toll-like receptor 7 (Homo sapiens, UniProt Q9NYK1); assay: Agonist activity at human TLR7 expressed in HEK293 cells assessed as induction of NFKappaB activity after 24 hrs by SEAP reporter gene assay
T1 sequence (Q9NYK1 whole entry): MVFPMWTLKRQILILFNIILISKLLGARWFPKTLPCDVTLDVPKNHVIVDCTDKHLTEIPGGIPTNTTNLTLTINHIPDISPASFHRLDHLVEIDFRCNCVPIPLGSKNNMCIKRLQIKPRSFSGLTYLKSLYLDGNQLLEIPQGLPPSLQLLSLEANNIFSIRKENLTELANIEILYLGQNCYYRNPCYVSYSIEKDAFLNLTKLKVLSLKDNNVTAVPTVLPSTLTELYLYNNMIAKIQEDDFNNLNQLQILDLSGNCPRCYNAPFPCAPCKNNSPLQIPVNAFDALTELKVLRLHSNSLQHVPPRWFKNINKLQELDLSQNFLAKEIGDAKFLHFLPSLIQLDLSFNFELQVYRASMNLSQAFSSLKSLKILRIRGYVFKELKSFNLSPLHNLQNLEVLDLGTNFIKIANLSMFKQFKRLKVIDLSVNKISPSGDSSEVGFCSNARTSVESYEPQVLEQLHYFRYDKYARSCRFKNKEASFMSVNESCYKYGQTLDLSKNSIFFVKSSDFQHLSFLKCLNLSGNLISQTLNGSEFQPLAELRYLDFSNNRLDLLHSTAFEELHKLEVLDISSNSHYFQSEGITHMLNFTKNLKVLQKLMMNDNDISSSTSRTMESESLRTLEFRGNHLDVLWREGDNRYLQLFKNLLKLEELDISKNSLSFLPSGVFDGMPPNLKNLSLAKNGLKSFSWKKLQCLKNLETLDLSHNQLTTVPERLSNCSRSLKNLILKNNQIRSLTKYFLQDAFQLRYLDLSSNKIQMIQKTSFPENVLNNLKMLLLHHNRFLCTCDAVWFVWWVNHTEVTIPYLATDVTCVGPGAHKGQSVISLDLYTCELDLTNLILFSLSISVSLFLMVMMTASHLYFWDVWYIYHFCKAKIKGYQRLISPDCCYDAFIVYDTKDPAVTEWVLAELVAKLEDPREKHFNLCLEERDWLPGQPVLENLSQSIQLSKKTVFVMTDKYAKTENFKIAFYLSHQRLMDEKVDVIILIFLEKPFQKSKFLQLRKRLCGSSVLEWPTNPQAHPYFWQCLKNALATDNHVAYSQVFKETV
How it was run: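 HEK293 cells stably transfected with hTLR7 or hTLR8 plus an NFκB-driven SEAP reporter, treated 24 h with compound over a μM range; SEAP secretion read out. EC50 as mean ± SD of three (TLR7) or four (TLR8) independent experiments.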

[1] = molecular target: T2, Toll-like receptor 7 (Homo sapiens) (UniProt Q9NYK1); assay: Agonist activity at TLR7 in human PBMC assessed as induction of plasmacytoid dendritic cell maturation by measuring CD86 level at 0.1 uM after 6 hrs by flow cytometry
T2 sequence (whole entry): T1 sequence (Q9NYK1 whole entry)
How it was run: (§1)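 hPBMCs stimulated 6 h at a single 0.1 μM dose; HLA-DR, MHC-I, CD80 and CD86 on mDCs and pDCs measured by flow cytometry, expressed as fold change versus unstimulated cells. Mean ± SD of three independent experiments in three different donors.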

[2] = molecular target: Toll-like receptor 3 (Homo sapiens) (UniProt O15455); assay: Agonist activity at human TLR3 expressed in HEK293 cells by SEAP reporter gene assay
[3] = molecular target: T2, Toll-like receptor 7 (Homo sapiens); assay: Agonist activity at TLR7 in human PBMC assessed as induction of plasmacytoid dendritic cell maturation by measuring MHC-1 level at 0.1 uM after 6 hrs by flow cytometry; how it was run: as §1
[4] = molecular target: T3, Toll-like receptor 9 (Homo sapiens) (UniProt Q9NR96); assay: Agonist activity at human TLR9 expressed in HEK293 cells by SEAP reporter gene assay
T3 sequence (whole entry): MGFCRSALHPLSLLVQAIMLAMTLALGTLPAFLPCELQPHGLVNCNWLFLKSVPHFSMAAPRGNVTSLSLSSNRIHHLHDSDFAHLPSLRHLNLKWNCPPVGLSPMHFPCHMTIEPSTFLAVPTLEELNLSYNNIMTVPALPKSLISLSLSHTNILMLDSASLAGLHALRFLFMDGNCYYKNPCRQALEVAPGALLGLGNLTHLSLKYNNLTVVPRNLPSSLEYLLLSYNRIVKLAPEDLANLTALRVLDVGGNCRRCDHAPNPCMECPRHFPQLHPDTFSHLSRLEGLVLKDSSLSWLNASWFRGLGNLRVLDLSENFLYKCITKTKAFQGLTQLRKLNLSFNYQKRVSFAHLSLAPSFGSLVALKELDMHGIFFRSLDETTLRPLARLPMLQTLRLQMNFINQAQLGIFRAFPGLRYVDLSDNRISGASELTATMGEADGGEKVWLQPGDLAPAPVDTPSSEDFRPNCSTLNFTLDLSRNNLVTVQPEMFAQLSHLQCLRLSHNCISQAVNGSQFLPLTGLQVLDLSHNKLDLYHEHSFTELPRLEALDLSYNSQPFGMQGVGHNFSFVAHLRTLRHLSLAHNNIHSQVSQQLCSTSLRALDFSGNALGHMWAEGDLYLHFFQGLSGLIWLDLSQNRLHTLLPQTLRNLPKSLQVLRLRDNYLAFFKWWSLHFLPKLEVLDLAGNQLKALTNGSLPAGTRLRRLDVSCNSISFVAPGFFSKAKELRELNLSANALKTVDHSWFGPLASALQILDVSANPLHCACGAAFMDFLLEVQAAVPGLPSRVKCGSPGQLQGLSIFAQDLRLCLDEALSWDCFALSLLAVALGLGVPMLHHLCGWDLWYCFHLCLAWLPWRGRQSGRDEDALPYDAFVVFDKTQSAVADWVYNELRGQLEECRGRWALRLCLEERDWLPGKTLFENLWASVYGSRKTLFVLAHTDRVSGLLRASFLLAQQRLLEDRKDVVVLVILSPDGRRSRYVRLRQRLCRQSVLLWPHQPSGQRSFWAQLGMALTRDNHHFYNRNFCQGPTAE

Chain of Toll-like receptor 3 (Homo sapiens) (O15455 whole entry): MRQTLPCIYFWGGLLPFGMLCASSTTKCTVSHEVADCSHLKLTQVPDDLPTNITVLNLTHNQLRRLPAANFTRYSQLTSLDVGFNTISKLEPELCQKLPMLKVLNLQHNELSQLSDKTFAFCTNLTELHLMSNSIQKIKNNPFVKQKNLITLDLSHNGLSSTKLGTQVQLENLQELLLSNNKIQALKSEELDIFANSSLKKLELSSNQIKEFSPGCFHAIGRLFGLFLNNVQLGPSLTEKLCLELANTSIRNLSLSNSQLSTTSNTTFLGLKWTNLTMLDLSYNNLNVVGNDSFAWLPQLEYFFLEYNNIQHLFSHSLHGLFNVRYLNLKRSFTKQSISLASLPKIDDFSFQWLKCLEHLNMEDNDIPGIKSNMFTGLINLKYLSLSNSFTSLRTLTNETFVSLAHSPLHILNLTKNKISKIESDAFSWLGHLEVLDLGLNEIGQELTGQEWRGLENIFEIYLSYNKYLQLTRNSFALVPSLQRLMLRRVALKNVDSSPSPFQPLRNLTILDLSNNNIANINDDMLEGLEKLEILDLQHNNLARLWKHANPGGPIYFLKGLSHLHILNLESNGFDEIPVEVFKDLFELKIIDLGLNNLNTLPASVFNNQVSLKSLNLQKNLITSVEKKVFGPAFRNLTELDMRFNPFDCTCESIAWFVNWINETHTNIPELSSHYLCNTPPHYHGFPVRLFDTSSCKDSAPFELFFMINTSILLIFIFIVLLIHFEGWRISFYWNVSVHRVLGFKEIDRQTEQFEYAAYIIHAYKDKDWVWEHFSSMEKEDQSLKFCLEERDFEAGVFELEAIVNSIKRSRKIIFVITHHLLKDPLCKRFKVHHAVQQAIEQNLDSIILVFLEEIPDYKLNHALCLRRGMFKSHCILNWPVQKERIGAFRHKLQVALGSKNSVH

`Nc1nc(OCCCCO)nc2c1[nH]c(=O)n2CC1CCNCC1` was tested, and the EC50 (Toll-like receptor 7) was > 500 µM, the Activity [1] was “inactive” and the Activity [2] was “inactive”. For the same molecule, the Activity [3] was “inactive” and the Activity [4] was “inactive”.
